According to article PMC6146878 (Molecules : A Journal of Synthetic Chemistry and Natural …, 2003):

Test: Interaction with DPPH
Procedure, shortened: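 DPPH 0.1 mM in absolute ethanol mixed with an equal volume of test compound in ethanol (0.1 mM); ethanol-only control. Kept at room temperature; absorbance at 517 nm recorded after 20 and 60 min. At least triplicate.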

Row | Compound | DPPH (0.1 mmol/L) 20min [%]
1 | CC(=O)Oc1ccccc1C(=O)O [ASA, Acetyl salicylic acid] | 80.5
2 | CC(Cc1ccc(O)c(O)c1)C(C)Cc1ccc(O)c(O)c1 (centres unmarked) [NDGA, nor-dihydroguaeretic acid] | 94
